Reference: ChEMBL document CHEMBL1123986, “Oral absorption of cephalosporin antibiotics. 2. Expanded structure-activity relationships of 7-(arylacetamido)-3-substituted cephalosporins” (1988)
Values after ≈ are worked out from the molar mass of the structure shown.

What was measured:
Haemophilus influenzae [1] = assay: (§1) Minimum inhibitory concentration against Haemophilus influenzae; type: functional
Outline: (§2)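 Agar dilution MIC in μg/mL. […] Organisms not run are marked not tested.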

Klebsiella aerogenes = assay: Minimum inhibitory concentration against Enterobacter aerogenes; type: functional; outline: as §2
Streptococcus pneumoniae [2] = assay: Minimum inhibitory concentration against Streptococcus pneumoniae; type: functional; outline: as §2
Klebsiella pneumoniae = assay: Minimum inhibitory concentration against Klebsiella pneumoniae; type: functional; outline: as §2
Staphylococcus aureus [3] = assay: Minimum inhibitory concentration against Staphylococcus aureus; type: functional; outline: as §2
Streptococcus pyogenes [4] = assay: Minimum inhibitory concentration against Streptococcus pyogenes; type: functional; outline: as §2
Salmonella typhi = assay: Minimum inhibitory concentration against Salmonella typhi; type: functional, Salmonella enterica subsp. enterica serovar Typhi; details: Salmonella enterica
Haemophilus influenzae [5] = assay: as §1; type: functional; outline: as §2; remark: listed apart in the source
Escherichia coli = assay: Minimum inhibitory concentration against Escherichia coli; type: functional; outline: as §2
Mus musculus [6] = assay: Effective dose administered orally (po) to 19-21-g random sex ICR mice at 1 hr and 5 hr intervals after intraperitoneal Streptococcus pyogenes; type: functional
Outline: (§3)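 Mouse protection: random-sex ICR mice, 19–21 g, challenged intraperitoneally from a frozen organism pool giving 50–500 LD50 per challenge dose. Drug given sc or po at 1 and 5 h post-infection. Five 2-fold dilution levels per compound, eight mice per dilution.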

Mus musculus [7] = assay: Effective dose administered orally (po) to 19-21-g random sex ICR mice at 1 hr and 5 hr intervals after intraperitoneal Staphylococcus aureus; type: functional; outline: as §3
Streptococcus pyogenes [8] = assay: Efficacy against mouse infections caused by Streptococcus pyogenes measured as Minimum inhibitory concentration
Streptococcus pneumoniae [9] = assay: Efficacy against mouse infections caused by S. Pneumoniae measured as Minimum inhibitory concentration
Mus musculus [10] = assay: Effective dose administered subcutaneously (sc) to 19-21-g random sex ICR mice at 1 hr and 5 hr intervals after intraperitoneal administration of Staphylococcus aureus; type: functional; outline: as §3
[11] = Ratio of ED50 value evaluated in Staphylococcus aureus by po to sc administration; type: functional
Outline: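 Oral/subcutaneous effective-dose ratio. Both routes were dosed in random-sex ICR mice of 19–21 g at 1 and 5 h after an intraperitoneal challenge of 50–500 LD50 from a frozen organism pool. Each route used five 2-fold dilution levels with eight mice per level, and the po value was divided by the sc value.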

Mus musculus [12] = assay: Effective dose administered orally (po) to 19-21-g random sex ICR mice at 1 hr and 5 hr intervals after intraperitoneal administration of Streptococcus pneumoniae; type: functional; outline: as §3
Mus musculus [13] = assay: Effective dose administered subcutaneously (sc) to 19-21-g random sex ICR mice at 1 hr and 5 hr intervals after intraperitoneal administration of Streptococcus pyogenes; type: functional; outline: as §3
Mus musculus [14] = assay: Effective dose administered subcutaneously (sc) to 19-21-g random sex ICR mice at 1 hr and 5 hr intervals after intraperitoneal administration of Streptococcus pneumoniae; type: functional; outline: as §3
Staphylococcus aureus [15] = assay: Efficacy against mouse infections caused by Staphylococcus aureus measured as Minimum inhibitory concentration

SMILES | MIC (Haemophilus influenzae [1]) [µg/mL] | MIC (Klebsiella aerogenes) [µg/mL] | MIC (Streptococcus pneumoniae [2]) [µg/mL] | MIC (Klebsiella pneumoniae) [µg/mL] | MIC (Staphylococcus aureus [3]) [µg/mL] | MIC (Streptococcus pyogenes [4]) [µg/mL] | MIC (Salmonella typhi) [µg/mL] | MIC (Haemophilus influenzae [5]) [µg/mL] | MIC (Escherichia coli) [µg/mL] | ED50 (Mus musculus [6]) | ED50 (Mus musculus [7]) | MIC (Streptococcus pyogenes [8]) [µg/mL] | MIC (Streptococcus pneumoniae [9]) [µg/mL] | ED50 (Mus musculus [10]) | Ratio [11] | ED50 (Mus musculus [12]) | ED50 (Mus musculus [13]) | ED50 (Mus musculus [14]) | MIC (Staphylococcus aureus [15]) [µg/mL]
O=C(Cc1ccc(F)cc1)N[C@@H]1C(=O)N2C(C(=O)O)=C(Cl)CS[C@H]12 | 1 (≈ 2.7 µM) | > 128 | 0.125 (≈ 0.337 µM) | 32 (≈ 86.3 µM) | 0.5 (≈ 1.35 µM) | 0.06 (≈ 0.162 µM) | 16 (≈ 43.2 µM) | 4 (≈ 10.8 µM) | 32 (≈ 86.3 µM) |  |  |  |  |  |  |  |  |  | 
COC1=C(C(=O)O)N2C(=O)[C@@H](NC(=O)Cc3noc(C(Cl)(Cl)Cl)n3)[C@H]2SC1 | 32 (≈ 69.9 µM) | > 128 | 4 (≈ 8.74 µM) | > 128 | 16 (≈ 35 µM) | 4 (≈ 8.74 µM) | > 128 | 32 (≈ 69.9 µM) | > 128 |  |  |  |  |  |  |  |  |  | 
O=C(COc1ccc(Cl)cc1)N[C@@H]1C(=O)N2C(C(=O)O)=C(Cl)CS[C@H]12 | 1 (≈ 2.48 µM) | > 128 | 0.03 (≈ 0.0744 µM) | > 128 | 0.125 (≈ 0.31 µM) | 0.03 (≈ 0.0744 µM) | > 128 | 1 (≈ 2.48 µM) | > 128 |  |  |  |  |  |  |  |  |  | 
O=C(Cc1noc(C(Cl)(Cl)Cl)n1)N[C@@H]1C(=O)N2C(C(=O)O)=CCS[C@H]12 | 16 (≈ 37.4 µM) | 128 (≈ 299 µM) | 2 (≈ 4.68 µM) | 32 (≈ 74.8 µM) | 2 (≈ 4.68 µM) | 2 (≈ 4.68 µM) | 16 (≈ 37.4 µM) | 32 (≈ 74.8 µM) | 32 (≈ 74.8 µM) |  |  |  |  |  |  |  |  |  | 
COc1ccc(OCC(=O)N[C@@H]2C(=O)N3C(C(=O)O)=C(Cl)CS[C@H]23)cc1 | 2 (≈ 5.01 µM) | > 128 | 0.125 (≈ 0.313 µM) | > 128 | 0.25 (≈ 0.627 µM) | 0.06 (≈ 0.15 µM) | > 128 | 2 (≈ 5.01 µM) | > 128 |  |  |  |  |  |  |  |  |  | 
O=C(Cc1csc2ccccc12)N[C@@H]1C(=O)N2C(C(=O)O)=CCS[C@H]12 | 0.5 (≈ 1.34 µM) | > 128 | 0.25 (≈ 0.668 µM) | > 128 | 0.25 (≈ 0.668 µM) | 0.06 (≈ 0.16 µM) | > 128 | 4 (≈ 10.7 µM) | 64 (≈ 171 µM) | >10 2mg kg-1 | 2.9 2mg kg-1 | 0.06 (≈ 0.16 µM) | 0.25 (≈ 0.668 µM) | 0.8 2mg kg-1 | 3.6 | >10 2mg kg-1 | 8.2 2mg kg-1 | >10 2mg kg-1 | 0.25 (≈ 0.668 µM)
Cc1nc(CC(=O)N[C@@H]2C(=O)N3C(C(=O)O)=C(Cl)CS[C@H]23)c(-c2ccccc2)s1 | 32 (≈ 71.1 µM) | > 128 | 0.06 (≈ 0.133 µM) | > 128 | 0.125 (≈ 0.278 µM) | 0.015 (≈ 0.0333 µM) | > 128 | 32 (≈ 71.1 µM) | > 128 |  |  |  |  |  |  |  |  |  | 
O=C(CSc1nccs1)N[C@@H]1C(=O)N2C(C(=O)O)=C(Cl)CS[C@H]12 |  | > 128 | 0.5 (≈ 1.28 µM) | 16 (≈ 40.8 µM) | 1 (≈ 2.55 µM) | 0.25 (≈ 0.638 µM) | 16 (≈ 40.8 µM) |  | 32 (≈ 81.7 µM) |  |  |  |  |  |  |  |  |  | 
COc1ccc(CC(=O)N[C@@H]2C(=O)N3C(C(=O)O)=C(Cl)CS[C@H]23)cc1 | 1 (≈ 2.61 µM) | > 128 | 0.125 (≈ 0.327 µM) | 32 (≈ 83.6 µM) | 0.5 (≈ 1.31 µM) | 0.125 (≈ 0.327 µM) | 32 (≈ 83.6 µM) | 1 (≈ 2.61 µM) | 64 (≈ 167 µM) |  |  |  |  |  |  |  |  |  | 
O=C(CSc1nc[nH]n1)N[C@@H]1C(=O)N2C(C(=O)O)=C(Cl)CS[C@H]12 | 4 (≈ 10.6 µM) | > 128 | 2 (≈ 5.32 µM) | 16 (≈ 42.6 µM) | 4 (≈ 10.6 µM) | 0.5 (≈ 1.33 µM) | 16 (≈ 42.6 µM) | 4 (≈ 10.6 µM) | 16 (≈ 42.6 µM) |  |  |  |  |  |  |  |  |  | 
O=C(Cc1csc2ccc(Cl)cc12)N[C@@H]1C(=O)N2C(C(=O)O)=C(Cl)CS[C@H]12 |  |  | 0.015 (≈ 0.0338 µM) | 64 (≈ 144 µM) |  |  | 128 (≈ 289 µM) | 2 (≈ 4.51 µM) | 128 (≈ 289 µM) |  |  |  |  |  |  |  |  |  | 
O=C(Cc1ccc(O)cc1)N[C@@H]1C(=O)N2C(C(=O)O)=C(Cl)CS[C@H]12 |  |  | 0.25 (≈ 0.678 µM) |  |  |  | 8 (≈ 21.7 µM) |  |  |  |  |  |  |  |  |  |  |  | 
O=C(Cc1ccccc1)N[C@@H]1C(=O)N2C(C(=O)O)=C(Cl)CS[C@H]12 |  | 128 (≈ 363 µM) | 0.125 (≈ 0.354 µM) |  |  |  | 4 (≈ 11.3 µM) |  |  |  |  |  |  |  |  |  |  |  | 
O=Cc1ccc(OCC(=O)N[C@@H]2C(=O)N3C(C(=O)O)=C(Cl)CS[C@H]23)cc1 | 1 (≈ 2.52 µM) | > 128 | 0.03 (≈ 0.0756 µM) | > 128 | 0.25 (≈ 0.63 µM) | 0.015 (≈ 0.0378 µM) | > 128 | 2 (≈ 5.04 µM) | > 128 |  |  |  |  |  |  |  |  |  | 
